# Data: ChEMBL document CHEMBL3784923, “Azathioprine pharmacokinetics after intravenous, oral, delayed release oral and rectal foam administration” (Gut, 1996)
# What was measured:
# Homo sapiens = organism: Homo sapiens; assay: Toxicity in inflammatory bowel disease patient assessed as induction of leucopenia; type: organism-based; details: in vivo
# [1] = Clearance in uraemic patient (15 patients) at 100 mg, iv; details: human, in vivo
# [2] = Volume of distribution at steady state in uraemic patient (15 patients) at 100 mg, iv; details: human, in vivo
# [3] = Tmax in uraemic patient (8 patients) at 100 mg, po; details: human, in vivo
# [4] = Cmax in uraemic patient (8 patients) at 100 mg, po; details: human, in vivo
# [5] = Oral bioavailability in uraemic patient (8 patients) at 100 mg; details: human, in vivo
# [6] = Stability in whole blood (unknown origin) using compound stored in ice water slurry; type: ADME, tissue-based; details: unidentified
# [7] = Stability in plasma (unknown origin) using compound stored in frozen condition; type: ADME, cell-free; details: unidentified
# [8] = Stability in plasma (unknown origin) at room temperature; type: ADME, cell-free; details: unidentified
# Summary of the method: (§1)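 6MP in plasma was held at room temperature, both unextracted and after extraction, and measured by HPLC.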
# [9] = Stability of the compound in extracted form in plasma (unknown origin) at room temperature; type: ADME, cell-free; details: unidentified; summary of the method: as §1
# [10] = Drug excretion in feces of human treated with Eudragit coated tablets; type: ADME, tissue-based; details: faeces, po, read-out: Drug excretion
clearance [1],Vd [2],Tmax [3],Cmax [4],bioavailability [5],Stability [6],Stability [7],Stability [8],Stability [9],dose excreted [10],SMILES,Activity (Homo sapiens)
103 mL/min/kg,9.3 L/kg,1.5 h,22 ng/mL,41%,<= 5 hr,<= 1 yr,,,,Cn1cnc([N+](=O)[O-])c1Sc1ncnc2nc[nH]c12 [AZATHIOPRINE],2%
,,,,,<= 5 hr,<= 1 yr,4 h,<= 30 hr,,Sc1ncnc2nc[nH]c12 [MERCAPTOPURINE ANHYDROUS],2%
,,,,,,,,,25%,Nc1ccc(O)c(C(=O)O)c1 [MESALAMINE],
